Experimental data from ChEMBL document CHEMBL1154198, “Chemical genetics of Plasmodium falciparum” (Nature, 2010).

Key:
Plasmodium falciparum [1] = test: ST_JUDE: Plasmodium falciparum 3D7 EC50 (uM) as measured by SYBR green dye; format: functional, organism-based
Plasmodium falciparum [2] = test: ST_JUDE: Plasmodium falciparum K1 EC50 (uM) as measured by SYBR green dye; format: functional, organism-based
Plasmodium falciparum [3] = test: ST_JUDE: Cytotoxicity against Plasmodium falciparum 3D7; format: functional, organism-based
In short: (§1)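 Asexual P. falciparum grown in human erythrocytes, exposed to compounds for 72 h, and growth read as the DNA quantity in treated versus control cultures. Dose-response run at 12 concentrations from 10 μM to 5 nM.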

Plasmodium falciparum [4] = test: ST_JUDE: Cytotoxicity against Plasmodium falciparum K1; format: functional, organism-based; in short: as §1
Plasmodium falciparum [5] = test: ST_JUDE: Cytotoxicity against Plasmodium falciparum V1/S; format: functional, organism-based
Toxoplasma gondii = test: ST_JUDE: Growth inhibition of to Toxoplasma gondii, in human U-2OS cells, as measured by luciferase.; format: functional, organism-based; conditions: RH, U2OS
In short: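 T. gondii parasites engineered to express luciferase; drug sensitivity read by luminescence.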

Trypanosoma brucei = test: ST_JUDE: Cytotoxicity using luciferase to measure ATP as an indicator of the viability of Trypanosoma brucei; format: functional, organism-based
Leishmania major = test: ST_JUDE: Cytotoxicity using Alamar Blue to measure viability of Leishmania major; format: functional, organism-based
In short: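 L. major promastigotes; drug susceptibility read with Alamar Blue.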

[6] = ST_JUDE: Cytotoxicity using luciferase to measure ATP as an indicator of the viability of human foreskin fibroblast cells (BJ); format: toxicity, cell-based
[7] = ST_JUDE: Cytotoxicity using luciferase to measure ATP as an indicator of the viability of human epithelial hepatocellular carcinoma cells (HepG2); format: toxicity, cell-based
[8] = ST_JUDE: Cytotoxicity using luciferase to measure ATP as an indicator of the viability of human epithelial embryonic kidney cells (HEK293); format: toxicity, cell-based
[9] = ST_JUDE: Cytotoxicity using luciferase to measure ATP as an indicator of the viability of human Burkitt''s lymphoma lymphoblast cells (Raji); format: toxicity, cell-based
Plasmodium falciparum [10] = test: ST_JUDE: Cytotoxicity against Plasmodium falciparum Dd2; format: functional, organism-based
Plasmodium falciparum [11] = test: ST_JUDE: Cytotoxicity against Plasmodium falciparum W2; format: functional, organism-based
Plasmodium falciparum [12] = test: ST_JUDE: Cytotoxicity against Plasmodium falciparum SB-A6; format: functional, organism-based
Plasmodium falciparum [13] = test: ST_JUDE: Cytotoxicity against Plasmodium falciparum D10 transfected with yeast DHOD; format: functional, organism-based

Row | Compound | EC50 (Plasmodium falciparum [1]) [µM] | EC50 (Plasmodium falciparum [2]) [µM] | EC50 (Plasmodium falciparum [3]) [µM] | EC50 (Plasmodium falciparum [4]) [µM] | EC50 (Plasmodium falciparum [5]) [µM] | EC50 (Toxoplasma gondii) [µM] | EC50 (Trypanosoma brucei) [µM] | EC50 (Leishmania major) [µM] | EC50 [6] [µM] | EC50 [7] [µM] | EC50 [8] [µM] | EC50 [9] [µM] | EC50 (Plasmodium falciparum [10]) [µM] | EC50 (Plasmodium falciparum [11]) [µM] | EC50 (Plasmodium falciparum [12]) [µM] | EC50 (Plasmodium falciparum [13]) [µM]
1 | C[N+](C)(C)c1nc(N2CCOCC2)nc(N(c2ccccc2)c2ccccc2)n1 | 0.529 | 1.83 | 0.396 | 1.51 | 1.84 | > 23.5 | 5.59 | > 18.3 | > 42.8 | > 42.8 | > 42.8 | 10.6 | 1.3 | 5.82 | 0.626 | 0.88
2 | CCCCOc1ccc(N(C(C)=O)C2=C(N3CCOCC3)C(=O)c3ccccc3C2=O)cc1 | 0.0989 | 0.0956 | 0.0708 | 0.066 | 0.0364 | > 17.1 | 4.01 | > 13.4 | > 31.2 | 3.89 | 10.9 | 3.82 | 0.488 | 0.93 | 0.0289 | 0.0212
3 | CCN(C(C)=O)C1=C(N2CCOCC2)C(=O)c2ccccc2C1=O | 0.348 | 0.692 | 0.431 | 0.439 | 0.514 | 3.21 | 5.67 | > 13.9 | 8.99 | 3.2 | > 32.5 | 2.73 | 0.38 | > 8.34 | 0.611 | 0.467
4 | CCOc1ccc(N(C(C)=O)C2=C(N(C)C)C(=O)c3ccccc3C2=O)cc1 | 0.0055 | 0.0075 | 0.0027 | 0.0035 | 0.0055 | 10.6 | 1.24 | > 12.9 | 11.2 | 4.82 | > 30.2 | 0.353 | 0.0063 | 0.0085 | 0.001 | 0.001
5 | CCc1ccc(S(=O)(=O)NC2=C/C(=N\c3ccccc3OC)C(=O)c3ccccc32)cc1 | 0.277 | 0.149 | 0.954 | 0.377 | 0.327 | > 21.8 | 1.98 | > 17 | 6.8 | 10.3 | 9.01 | 2.76 | 0.677 | > 10.2 | 0.531 | 0.406
6 | Cc1ccc(NC(=O)c2c(I)cnn2C)cc1[N+](=O)[O-] | 0.705 | 1.05 | 0.769 | > 11.7 | 3.73 | > 25.1 | > 43.9 | > 19.6 | > 45.7 | > 45.7 | > 45.7 | > 45.7 | 0.822 | 0.583 | > 11.7 | > 11.7
7 | Cc1cc(Nc2ccc(Br)c(C)c2)n2nc(C)nc2n1 | 0.167 | 0.161 | 0.214 | 0.298 | 0.296 | > 20.7 | > 36.2 | > 16.2 | > 37.8 | > 37.8 | > 37.8 | > 37.8 | 0.205 | 0.12 | > 9.71 | > 9.71
8 | CN1C(=O)/C(=C\c2ccccc2Cl)Sc2ccc(C(=O)NC3CCN(Cc4ccccc4)CC3)cc21 | 0.276 | 0.254 | 1.74 | 2.91 | 3.97 | > 23.3 | 3.47 | > 18.2 | > 42.5 | 17.9 | > 42.5 | > 42.5 | 1.15 | > 10.9 | 0.717 | 1.09
9 | CC(C)CN1C(=O)c2ccccc2C(C(=O)Nc2ccc(F)cc2F)C1c1cccs1 (stereo not drawn) | 0.326 | 0.399 | 0.647 | > 11.1 | 0.942 | > 23.7 | 8.86 | > 18.5 | > 43.3 | > 43.3 | > 43.3 | > 43.3 | 0.808 | 0.738 | 0.97 | 0.687
10 | CCOc1cc(C2CC(=O)NC3=C2C(=O)CC(c2ccc(OC)cc2)C3)cc(Cl)c1O (stereo not drawn) | 0.525 | 0.84 | 0.976 | 1.04 | 1.18 | > 24.3 | > 42.6 | > 19 | > 44.4 | > 44.4 | > 44.4 | > 44.4 | 1.31 | 0.637 | 1.23 | 1.16
11 | c1ccc(CCNc2ccnc3cc4ccccc4cc23)cc1 | 0.121 | 0.191 | 0.267 | 0.671 | 0.833 | > 17 | 2.88 | > 13.3 | 6.62 | 1.32 | 7.19 | 9.53 | 0.15 | 0.674 | 0.171 | 1
12 | O=[N+]([O-])c1ccc(S(=O)(=O)N2CCN(C(=S)NCc3ccco3)CC2)cc1 | 0.185 | 0.132 | 0.261 | 0.252 | 0.269 | > 17.4 | > 30.4 | > 13.6 | > 31.7 | > 31.7 | > 31.7 | > 31.7 | 0.123 | 0.299 | 0.289 | 0.316
13 | CCc1ccc(Nc2cc(C)c3ccc(O)cc3n2)cc1 | 0.733 | 0.127 | 0.636 | 0.188 | 0.182 | > 23.9 | > 41.8 | > 18.7 | > 43.6 | 23.5 | > 43.6 | 30.8 | 0.784 | 0.714 | 0.831 | 0.595
